Test results reported in ChEMBL document CHEMBL1142140, “Activity of ribavirin against Hantaan virus correlates with production of ribavirin-5'-triphosphate, not with inhibition of IMP dehydrogenase” (2007).
Calls of active or inactive are those of the source. No cut-off for these calls is given here.

Assays:
Vero [1] = assay: Inhibition of MPA effect on viral RNA in HTNV 76-118-infected Vero E6 cells at 35 uM; type: functional, cell-based; settings: Hantaan virus
Vero [2] = assay: Effect on metabolism of 10 ug/ml RBV in Vero E6 cells assessed as RBV-MP concentration at 10 ug/ml after 24 h; type: functional, Chlorocebus sabaeus
Outline: (§1)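 Vero E6 cells were given [3H]RBV for 24 h at 37°C, alone or with added MPA (experiment 1) or guanosine (experiment 2). Perchloric acid extracts were resolved on SAX HPLC, and RBV-MP and RBV-TP were quantified by counting 1-min fractions. Values are the mean ± SD of three measurements, and the experiment was repeated twice.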

Vero [3] = assay: Effect on metabolism of 40 ug/ml RBV in Vero E6 cells assessed as RBV-TP concentration at 10 ug/ml after 24 h; type: functional, Chlorocebus sabaeus; outline: as §1
Vero [4] = assay: Effect on metabolism of 40 ug/ml RBV in Vero E6 cells assessed as RBV-MP concentration at 10 ug/ml after 24 h; type: functional, Chlorocebus sabaeus; outline: as §1
Vero [5] = assay: Increase in GTP level in Vero E6 cells at 35 uM after 24 hr relative to control; type: functional, Chlorocebus sabaeus
Outline: (§2)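 Confluent 3-day-old Vero E6 cells incubated at 37°C with drug: 10 μg/ml RBV or 2.5 μg/ml MPA over a 0–72 h time course; RBV for 4 h; 10 μg/ml guanosine for 24 h. Ice-cold 0.5 M perchloric acid extracts neutralized with KOH, then SAX HPLC with an NH4H2PO4 gradient from pH 2.8 to 3.7. GTP and ATP read at 260 nm; mean of three measurements.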

Vero [6] = assay: Inhibition of 40 ug/ml RBV-induced depression in intracellular GTP level in Vero E6 cells at 35 uM after 24 h; type: functional, cell-based; settings: Chlorocebus sabaeus
Outline: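 Vero E6 cells were treated for 24 h with 40 μg/ml RBV, with or without 10 μg/ml guanosine. Acid-soluble (perchloric acid) extracts were run on SAX HPLC, and GTP and ATP were quantified by UV at 260 nm. Values are the mean of three measurements.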

Vero [7] = assay: Inhibition of 1 ug/ml RBV-induced depression in intracellular GTP level in Vero E6 cells at 35 uM after 24 h; type: functional, cell-based; settings: Chlorocebus sabaeus
Vero [8] = assay: Effect on metabolism of 10 ug/ml RBV in Vero E6 cells assessed as RBV-TP concentration at 10 ug/ml after 24 h; type: functional, Chlorocebus sabaeus; outline: as §1
Vero [9] = assay: Effect on metabolism of 10 ug/ml RBV in Vero E6 cells assessed as RBV-MP concentration at 1 ug/ml after 24 h; type: functional, Chlorocebus sabaeus; outline: as §1
Vero [10] = assay: Effect on metabolism of 40 ug/ml RBV in Vero E6 cells assessed as RBV-MP concentration at 2 ug/ml after 24 h; type: functional, Chlorocebus sabaeus; outline: as §1
Vero [11] = assay: Effect on metabolism of 40 ug/ml RBV in Vero E6 cells assessed as RBV-TP concentration at 5 ug/ml after 24 h; type: functional, Chlorocebus sabaeus; outline: as §1
Vero [12] = assay: Effect on metabolism of 10 ug/ml RBV in Vero E6 cells assessed as RBV-TP concentration at 1 ug/ml after 24 h; type: functional, Chlorocebus sabaeus; outline: as §1
Vero [13] = assay: Effect on metabolism of 10 ug/ml RBV in Vero E6 cells assessed as RBV-TP concentration at 2 ug/ml after 24 h; type: functional, Chlorocebus sabaeus; outline: as §1
Vero [14] = assay: Effect on metabolism of 40 ug/ml RBV in Vero E6 cells assessed as RBV-TP concentration at 2 ug/ml after 24 h; type: functional, Chlorocebus sabaeus; outline: as §1
Vero [15] = assay: Effect on metabolism of 40 ug/ml RBV in Vero E6 cells assessed as RBV-MP concentration at 5 ug/ml after 24 h; type: functional, Chlorocebus sabaeus; outline: as §1
Vero [16] = assay: Effect on metabolism of 10 ug/ml RBV in Vero E6 cells assessed as RBV-MP concentration at 2 ug/ml after 24 h; type: functional, Chlorocebus sabaeus; outline: as §1
Vero [17] = assay: Decrease in GTP level in Vero E6 cells at 40 ug/ml after 24 h; type: functional, Chlorocebus sabaeus; parameters: scale not given: the % may be the effect or the level left
[18] = Inhibition of viral RNA levels in HTNV76-118-infected Vero E6 cells at 10 ug/ml; type: functional, Hantaan virus; settings: Orthohantavirus hantanense, 76-118, Vero
Vero [19] = assay: Effect on metabolism of 40 ug/ml RBV in Vero E6 cells assessed as RBV-MP concentration at 1 ug/ml after 24 h; type: functional, Chlorocebus sabaeus; outline: as §1
Vero [20] = assay: Effect on metabolism of 10 ug/ml RBV in Vero E6 cells assessed as RBV-TP concentration at 5 ug/ml after 24 h; type: functional, Chlorocebus sabaeus; outline: as §1
Vero [21] = assay: Decrease in GTP level in Vero E6 cells at 2.5 ug/ml; type: functional, Chlorocebus sabaeus; parameters: scale not given: the % may be the effect or the level left; outline: as §2
Vero [22] = assay: Effect on metabolism of 10 ug/ml RBV in Vero E6 cells assessed as RBV-MP concentration at 5 ug/ml after 24 h; type: functional, Chlorocebus sabaeus; outline: as §1
Vero [23] = assay: Effect on metabolism of 40 ug/ml RBV in Vero E6 cells assessed as RBV-TP concentration at 1 ug/ml after 24 h; type: functional, Chlorocebus sabaeus; outline: as §1
Vero [24] = assay: RBV metabolism in Vero E6 cells assessed as RBV-TP concentration at 40 ug/ml after 24 h; type: functional, Chlorocebus sabaeus; outline: as §1
Vero [25] = assay: Decrease in GTP level in Vero E6 cells at 10 ug/ml; type: functional, Chlorocebus sabaeus; parameters: scale not given: the % may be the effect or the level left; outline: as §2
[26] = Inhibition of viral RNA levels in HTNV76-118-infected Vero E6 cells at 0.5 ug/ml; type: functional, Hantaan virus; settings: Orthohantavirus hantanense, 76-118, Vero
Vero [27] = assay: RBV metabolism in Vero E6 cells assessed as RBV-MP concentration at 40 ug/ml after 24 h; type: functional, Chlorocebus sabaeus; outline: as §1
[28] = Inhibition of viral RNA levels in HTNV 76-118-infected Vero E6 cells at 40 ug/ml after 3 days; type: functional, Hantaan virus; settings: Orthohantavirus hantanense, 76-118, Vero, 72 h
Vero [29] = assay: RBV metabolism in Vero E6 cells assessed as RBV-MP concentration at 10 ug/ml after 24 h; type: functional, Chlorocebus sabaeus; outline: as §1
Vero [30] = assay: Decrease in GTP level in Vero E6 cells at 40 ug/ml after 4 h; type: functional, cell-based; settings: Chlorocebus sabaeus; outline: as §2
Vero [31] = assay: RBV metabolism in Vero E6 cells assessed as RBV-TP concentration at 10 ug/ml after 24 h; type: functional, Chlorocebus sabaeus; outline: as §1

Nc1nc2c(ncn2[C@@H]2O[C@H](CO)[C@@H](O)[C@H]2O)c(=O)[nH]1 [GUANOSINE]
Activity (Vero [1]): Active
Activity (Vero [2]): 1.9 pmol
Activity (Vero [3]): 65 pmol
Activity (Vero [4]): 8.6 pmol
Activity (Vero [5]): 145%
Activity (Vero [6]): Active
Activity (Vero [7]): Active
Activity (Vero [8]): 14 pmol

COc1c(C)c2c(c(O)c1C/C=C(\C)CCC(=O)O)C(=O)OC2 [MYCOPHENOLIC ACID]
Activity (Vero [9]): 1.3 pmol
Activity (Vero [10]): 3.8 pmol
Activity (Vero [11]): 26 pmol
Activity (Vero [12]): 7.8 pmol
Activity (Vero [13]): 6.8 pmol
Activity (Vero [14]): 27 pmol
Activity (Vero [15]): 3.9 pmol
Activity (Vero [16]): 1.3 pmol
Activity (Vero [17]): 80%
inhibition at 10 µg/mL [18]: -70%
Activity (Vero [19]): 4.2 pmol
Activity (Vero [20]): 7 pmol
Activity (Vero [21]): 90%
Activity (Vero [22]): 1.2 pmol
Activity (Vero [23]): 26 pmol

NC(=O)c1ncn([C@@H]2O[C@H](CO)[C@@H](O)[C@H]2O)n1 [RIBAVIRIN]
Activity (Vero [24]): 22 pmol
Activity (Vero [25]): 40%
inhibition at 0.5 µg/mL [26]: -80%
Activity (Vero [27]): 3.2 pmol
inhibition at 40 µg/mL [28]: 99.9%
Activity (Vero [29]): 1.1 pmol
Activity (Vero [17]): 50%
Activity (Vero [30]): Active
Activity (Vero [31]): 6.5 pmol
